Assay results as given in ChEMBL document CHEMBL4033790, “Design and Synthesis of Novel Deuterated Ligands Functionally Selective for the γ-Aminobutyric Acid Type A Receptor (GABAAR) α6 Subtype with Improved Metabolic Stability and Enhanced Bioavailability” (J Med Chem, 2018).

Columns and labels:
Mus musculus [1] = experiment: Neurotoxicity in Swiss Webster mouse assessed as induction of motor impairment at 5 mg/kg administered via oral gavage measured after 10 to 60 mins by rotarod method; assay type: toxicity, organism-based; settings: in vivo
Summary of the method: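 Female Swiss Webster mice were given diazepam 5 mg/kg by oral gavage as the positive control. Rotarod performance was tested 10, 30 and 60 min after dosing.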

[2] = Metabolic stability in mouse liver microsomes assessed as parent compound remaining at 10 uM after 60 mins by LC-MS analysis; assay type: ADME, microsome; settings: read-out: Stability
Summary of the method: (§1)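 The 60 min samples of the microsomal incubation (10 μM compound, human or mouse liver microsomes at 0.5 mg/mL, NADPH regenerating system, 37 °C) were analysed by LC-MS. Detection used SIM mode with dual ESI/APCI ionization, calibrated to the retention times and masses of the parent and its O-demethylated metabolites. Peak intensities were measured.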

[3] = Drug metabolism in mouse liver microsomes assessed as CYP450 mediated-O-demethylated 7-bromo-2-(4-hydroxyphenyl)-2H-pyrazolo[4,3-c]quinolin-3(5H)-one metabolite formation after 60 mins by LC-MS analysis; assay type: ADME; settings: 1 h
Summary of the method: (§2)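 The 60-min samples from the human or mouse liver microsome incubations (10 µM compound, 0.5 mg/mL protein, NADPH regenerating system, 37 °C, pH 7.4) were run on LC-MS in SIM mode with dual ESI/APCI ionization. The method was calibrated to each component's retention time and mass, and the peak intensities of the parent and O-demethylated metabolites were measured.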

[4] = target: Voltage-gated inwardly rectifying potassium channel KCNH2 (Homo sapiens, UniProt Q12809); experiment: Displacement of [3H]-dofetilide from human ERG expressed in HEK cell membranes at >10 uM after 60 to 90 mins by scintillation counting
Sequence of Voltage-gated inwardly rectifying potassium channel KCNH2 (Q12809 whole entry): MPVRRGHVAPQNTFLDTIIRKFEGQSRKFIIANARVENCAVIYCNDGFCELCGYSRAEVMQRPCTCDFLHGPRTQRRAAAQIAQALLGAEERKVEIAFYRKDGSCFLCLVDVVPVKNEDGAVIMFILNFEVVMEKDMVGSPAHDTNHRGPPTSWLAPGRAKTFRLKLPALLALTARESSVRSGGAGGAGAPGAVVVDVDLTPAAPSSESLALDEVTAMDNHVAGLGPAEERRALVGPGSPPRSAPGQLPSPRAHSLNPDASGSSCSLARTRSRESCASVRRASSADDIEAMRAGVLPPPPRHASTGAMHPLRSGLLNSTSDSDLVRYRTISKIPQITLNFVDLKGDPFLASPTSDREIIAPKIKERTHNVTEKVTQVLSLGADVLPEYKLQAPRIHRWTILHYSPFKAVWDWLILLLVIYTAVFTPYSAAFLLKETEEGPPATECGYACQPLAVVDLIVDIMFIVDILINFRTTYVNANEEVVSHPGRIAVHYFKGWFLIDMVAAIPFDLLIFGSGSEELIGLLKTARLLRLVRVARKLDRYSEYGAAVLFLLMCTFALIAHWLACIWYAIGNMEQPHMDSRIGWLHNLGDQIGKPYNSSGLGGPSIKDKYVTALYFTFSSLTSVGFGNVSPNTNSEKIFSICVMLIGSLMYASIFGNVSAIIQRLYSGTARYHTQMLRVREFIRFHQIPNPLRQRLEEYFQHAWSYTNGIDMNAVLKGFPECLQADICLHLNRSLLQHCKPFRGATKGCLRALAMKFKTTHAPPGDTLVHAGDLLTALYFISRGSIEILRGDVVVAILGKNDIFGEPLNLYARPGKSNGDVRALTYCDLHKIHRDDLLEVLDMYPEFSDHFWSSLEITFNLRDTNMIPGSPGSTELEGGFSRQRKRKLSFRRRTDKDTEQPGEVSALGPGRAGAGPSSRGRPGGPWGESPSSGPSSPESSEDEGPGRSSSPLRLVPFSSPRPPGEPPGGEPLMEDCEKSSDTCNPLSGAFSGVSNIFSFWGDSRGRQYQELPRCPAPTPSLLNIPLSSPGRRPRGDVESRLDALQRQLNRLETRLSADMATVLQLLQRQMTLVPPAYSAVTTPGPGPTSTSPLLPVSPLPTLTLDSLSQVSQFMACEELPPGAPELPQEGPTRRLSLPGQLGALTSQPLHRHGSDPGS

HEK-293T = experiment: Cytotoxicity against HEK293T cells assessed as reduction in cell viability up to 400 uM after 48 hrs by CellTiter-Glo assay; assay type: cell-based; settings: human
Summary of the method: (§3)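 HEK293T and HepG2 cells grown in high-glucose DMEM with non-essential amino acids, 10 mM HEPES, penicillin/streptomycin and 10% heat-inactivated FBS. Cells were harvested with trypsin and plated; compound was pin-transferred 3 h later. Incubation was 48 h, then CellTiter-Glo luminescence was read. Controls were DMSO (negative) and a cytotoxic aminoketone (positive). Quadruplicates, three independent runs, normalized to controls, nonlinear regression.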

HepG2 = experiment: Cytotoxicity against human HepG2 cells assessed as reduction in cell viability up to 400 uM after 48 hrs by CellTiter-Glo assay; assay type: cell-based; settings: hepg2, 48 h; summary of the method: as §3
Liver = experiment: Half life in mouse liver microsomes at 10 uM by LC-MS/MS analysis; assay type: ADME, microsome
Summary of the method: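 Compound at 10 μM final was preincubated 5 min at 37 °C with NADPH regenerating system in phosphate buffer, pH 7.4. Human or mouse liver microsomes (0.5 mg/mL protein) were added to start the reaction. Samples were taken at 0 (no microsomes) and 10–60 min and measured by LC-MS/MS against an internal standard. Half-life = 0.693/k, with k the slope of ln peak-area ratio versus time. Three experiments, each in duplicate.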

[5] = Metabolic stability in human liver microsomes assessed as parent compound remaining at 10 uM after 60 mins by LC-MS analysis; assay type: ADME, microsome; settings: read-out: Stability; summary of the method: as §1
[6] = Drug metabolism in human liver microsomes assessed as CYP450 mediated-O-demethylated 7-bromo-2-(4-hydroxyphenyl)-2H-pyrazolo[4,3-c]quinolin-3(5H)-one metabolite formation after 60 mins by LC-MS analysis; assay type: ADME; settings: 1 h; summary of the method: as §2
Mus musculus [7] = experiment: Neurotoxicity in Swiss Webster mouse assessed as induction of motor impairment at 40 mg/kg administered via oral gavage measured after 10 to 60 mins by rotarod method; assay type: toxicity, organism-based; settings: in vivo
Summary of the method: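 Female mice were given a single oral gavage dose of 40 mg/kg, either in 50% PBS/40% propylene glycol/10% DMSO or, for poorly soluble compounds, in 2% polyethylene glycol plus 2.5% hydroxymethyl cellulose. Rotarod performance was tested 10, 30 and 60 min after dosing, with diazepam 5 mg/kg as positive control.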

[8] = Drug metabolism in human liver microsomes assessed as CYP450 mediated-O-demethylated 2-(6-hydroxypyridin-3-yl)-7-methoxy-2H-pyrazolo[4,3-c]quinolin-3(5H)-one metabolite formation after 60 mins by LC-MS analysis; assay type: ADME; settings: 1 h; summary of the method: as §2
[9] = Drug metabolism in mouse liver microsomes assessed as CYP450 mediated-O-demethylated 7-hydroxy-2-[6-(trideuteriomethoxy)-3-pyridyl]-5H-pyrazolo[4,3-c]quinolin-3-one metabolite formation after 60 mins by LC-MS analysis; assay type: ADME; settings: 1 h; summary of the method: as §2
[10] = Drug metabolism in human liver microsomes assessed as CYP450 mediated-O-demethylated 7-hydroxy-2-[6-(trideuteriomethoxy)-3-pyridyl]-5H-pyrazolo[4,3-c]quinolin-3-one metabolite formation after 60 mins by LC-MS analysis; assay type: ADME; settings: 1 h; summary of the method: as §2
[11] = Drug metabolism in human liver microsomes assessed as CYP450 mediated-O-demethylated 7-hydroxy-2-(6-hydroxypyridin-3-yl)-2H-pyrazolo[4,3-c]quinolin-3(5H)-one metabolite formation after 60 mins by LC-MS analysis; assay type: ADME; settings: 1 h; summary of the method: as §2
[12] = Drug metabolism in mouse liver microsomes assessed as CYP450 mediated-O-demethylated 7-hydroxy-2-(6-hydroxypyridin-3-yl)-2H-pyrazolo[4,3-c]quinolin-3(5H)-one metabolite formation after 60 mins by LC-MS analysis; assay type: ADME; settings: 1 h; summary of the method: as §2
[13] = Drug metabolism in mouse liver microsomes assessed as CYP450 mediated-O-demethylated 2-(6-hydroxypyridin-3-yl)-7-methoxy-2H-pyrazolo[4,3-c]quinolin-3(5H)-one metabolite formation after 60 mins by LC-MS analysis; assay type: ADME; settings: 1 h; summary of the method: as §2

SMILES	Activity (Mus musculus [1])	remaining at 1 h, 10 µM [2] [%]	Drug metabolism [3]	inhibition (INH) [4]	Activity (HEK-293T)	Activity (HepG2)	t1/2 (Liver) [h]	remaining at 1 h, 10 µM [5] [%]	Drug metabolism [6]	Activity (Mus musculus [7])	Drug metabolism [8]	Drug metabolism [9]	Drug metabolism [10]	Drug metabolism [11]	Drug metabolism [12]	Drug metabolism [13]
CN1C(=O)CN=C(c2ccccc2)c2cc(Cl)ccc21 [DIAZEPAM]	Toxic	–	–	–	–	–	–	–	–	–	–	–	–	–	–	–
[2H]C([2H])([2H])Oc1ccc(-n2nc3c4ccc(Br)cc4[nH]cc-3c2=O)cc1	–	73.8	Metabolite_Detected	Not Active	Non-Toxic	Non-Toxic	2.3	81.5	Metabolite_Detected	Non-Toxic	–	–	–	–	–	–
[2H]C([2H])([2H])Oc1ccc(-n2nc3c4ccc(OC)cc4[nH]cc-3c2=O)cn1	–	92.4	–	Not Active	–	–	–	92.6	–	Non-Toxic	Metabolite_Detected	Metabolite_Detected	Metabolite_Detected	Metabolite_Detected	Metabolite_Detected	Metabolite_Detected
